# Measurements from ChEMBL document CHEMBL4373668, “Bivalent AMPA receptor positive allosteric modulators of the bis(pyrimidine) series” (Medchemcomm, 2019).
# Experiments:
# [1] = molecular target: T1, Glutamate receptor ionotropic, AMPA (Rattus norvegicus) (UniProt P19491+P19492+P19493+P19490); experiment: Positive allosteric modulation of rat Purkinje neuron AMPA receptor assessed as change in kainate-induced current at 10^-7 M measured for 2 mins by patch clamp assay (rvb = 100%)
# Procedure, shortened: (§1)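 Purkinje neurons were freshly isolated from the cerebellum of 12–16-day-old rat pups by protease/collagenase digestion at 34°C under O₂. Whole-cell patch clamp was used, with compounds given by fast perfusion in extracellular saline at pH 7.32. Kainic acid (20 µM) was applied three times per concentration, 2 min apart, with a 3-min washout between concentrations. Current amplitude was normalized to the KA control (100%), using 4–7 neurons per concentration.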
# [2] = molecular target: T1, Glutamate receptor ionotropic, AMPA (Rattus norvegicus); experiment: Positive allosteric modulation of rat Purkinje neuron AMPA receptor assessed as change in kainate-induced current at 10^-10 M measured for 2 mins by patch clamp assay (rvb = 100%); procedure, shortened: as §1
# [3] = molecular target: T1, Glutamate receptor ionotropic, AMPA (Rattus norvegicus); experiment: Positive allosteric modulation of rat Purkinje neuron AMPA receptor assessed as change in kainate-induced current at 10^-11 M measured for 2 mins by patch clamp assay (rvb = 100%); procedure, shortened: as §1
# [4] = molecular target: T1, Glutamate receptor ionotropic, AMPA (Rattus norvegicus); experiment: Positive allosteric modulation of rat Purkinje neuron AMPA receptor assessed as change in kainate-induced current at 10^-8 M measured for 2 mins by patch clamp assay (rvb = 100%); procedure, shortened: as §1
# [5] = molecular target: T1, Glutamate receptor ionotropic, AMPA (Rattus norvegicus); experiment: Positive allosteric modulation of rat Purkinje neuron AMPA receptor assessed as change in kainate-induced current at 10^-12 M measured for 2 mins by patch clamp assay (rvb = 100%); procedure, shortened: as §1
# [6] = molecular target: T1, Glutamate receptor ionotropic, AMPA (Rattus norvegicus); experiment: Positive allosteric modulation of rat Purkinje neuron AMPA receptor assessed as change in kainate-induced current at 10^-9 M measured for 2 mins by patch clamp assay (rvb = 100%); procedure, shortened: as §1
# [7] = molecular target: T1, Glutamate receptor ionotropic, AMPA (Rattus norvegicus); experiment: Positive allosteric modulation of rat Purkinje neuron AMPA receptor assessed as change in kainate-induced current at 10^-6 M measured for 2 mins by patch clamp assay (rvb = 100%); procedure, shortened: as §1
# [8] = molecular target: T1, Glutamate receptor ionotropic, AMPA (Rattus norvegicus); experiment: Positive allosteric modulation of rat Purkinje neuron AMPA receptor assessed as change in kainate-induced current at 10^-5 M measured for 2 mins by patch clamp assay (rvb = 100%)
# [9] = molecular target: T1, Glutamate receptor ionotropic, AMPA (Rattus norvegicus); experiment: Positive allosteric modulation of rat Purkinje neuron AMPA receptor assessed as change in kainate-induced current at 3 x 10^-5 M measured for 2 mins by patch clamp assay (rvb = 100%)
Activity [1] [%],Activity [2] [%],Activity [3] [%],Activity [4] [%],Activity [5] [%],Activity [6] [%],Activity [7] [%],Activity [8] [%],Activity [9] [%],Compound
98,72,84,92,100,82,–,–,–,CC(C)c1nc2c(c(Oc3ccc(Oc4nc(C(C)C)nc5c4CCCC5)cc3)n1)CCCC2
97,100,100,96,–,95,96,–,–,c1cc(Oc2nc(C3CC3)nc3c2CCCC3)ccc1Oc1nc(C2CC2)nc2c1CCCC2

# The remaining lines, values behind:
Compound,Activity [1] [%],Activity [2] [%],Activity [3] [%],Activity [4] [%],Activity [5] [%],Activity [6] [%],Activity [7] [%],Activity [8] [%],Activity [9] [%]
CCc1nc2c(c(Oc3ccc(Oc4nc(CC)nc5c4CCCC5)cc3)n1)CCCC2,100,126,117,128,100,155,–,–,–
CC(C)(C)c1nc2c(c(Oc3ccc(Oc4nc(C(C)(C)C)nc5c4CCCC5)cc3)n1)CCCC2,133,108,100,125,–,120,145,–,–
NS(=O)(=O)c1cc2c(cc1Cl)NC(C1CC3C=CC1C3)NS2(=O)=O (stereo not given),100,–,–,–,–,–,145,235,560
Cc1nc2c(c(Oc3ccc(Oc4nc(C)nc5c4CCCC5)cc3)n1)CCCC2,85,143,132,123,108,170,78,–,–
